# In publication PMC8244166 (Neuron, 2020):
# Where “and” joins values, the source holds several entries; their conditions need not be identical. Identical values can stand only once.
# How the values were obtained:
# Glu864Trp channel = assay: Single channel recordings, point mutant; format: cell-based, human; conditions: +80 mV
# hTRPA1 [1] = target: T1, hTRPA1 (Homo sapiens, UniProt O75762); assay: Whole-cell voltage-clamp recordings of TRPA1-expressing HEK293-F cells; format: cell-based; conditions: for current of second application compared to the first: whole-cell, n = 3
# T1 sequence (O75762 whole entry): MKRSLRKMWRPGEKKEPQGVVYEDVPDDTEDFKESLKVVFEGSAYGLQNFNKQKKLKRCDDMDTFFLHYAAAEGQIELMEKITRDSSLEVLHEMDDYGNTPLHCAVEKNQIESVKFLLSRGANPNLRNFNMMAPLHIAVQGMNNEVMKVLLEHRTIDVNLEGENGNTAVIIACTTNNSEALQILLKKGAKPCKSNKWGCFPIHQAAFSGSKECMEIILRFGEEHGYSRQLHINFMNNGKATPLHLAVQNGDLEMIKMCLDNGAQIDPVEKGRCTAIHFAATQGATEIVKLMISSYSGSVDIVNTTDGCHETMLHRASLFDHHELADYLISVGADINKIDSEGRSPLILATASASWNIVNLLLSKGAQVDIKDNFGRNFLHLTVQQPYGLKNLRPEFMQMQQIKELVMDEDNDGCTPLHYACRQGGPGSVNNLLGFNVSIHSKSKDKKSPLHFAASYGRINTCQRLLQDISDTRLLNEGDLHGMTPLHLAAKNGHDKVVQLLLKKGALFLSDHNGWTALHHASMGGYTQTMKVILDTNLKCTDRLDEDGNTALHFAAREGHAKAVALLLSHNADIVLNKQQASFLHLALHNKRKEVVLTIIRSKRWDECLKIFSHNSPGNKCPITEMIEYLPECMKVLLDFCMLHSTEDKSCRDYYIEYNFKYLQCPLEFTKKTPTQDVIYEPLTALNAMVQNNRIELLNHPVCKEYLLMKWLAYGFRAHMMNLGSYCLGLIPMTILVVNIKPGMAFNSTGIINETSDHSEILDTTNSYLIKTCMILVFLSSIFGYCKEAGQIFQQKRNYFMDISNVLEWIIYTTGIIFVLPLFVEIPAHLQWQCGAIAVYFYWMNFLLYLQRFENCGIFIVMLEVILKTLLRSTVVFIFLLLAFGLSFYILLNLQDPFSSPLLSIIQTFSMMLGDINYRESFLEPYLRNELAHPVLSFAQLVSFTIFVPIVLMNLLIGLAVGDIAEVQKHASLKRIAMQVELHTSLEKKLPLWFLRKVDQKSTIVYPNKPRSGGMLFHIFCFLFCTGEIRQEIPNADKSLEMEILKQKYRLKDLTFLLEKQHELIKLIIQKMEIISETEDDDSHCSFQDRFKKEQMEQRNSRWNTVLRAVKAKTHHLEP
# Gln940Val TRPA1 = assay: Whole-cell patch clamp, point mutant; format: cell-based, human; conditions: GNE551 1.5 μM, AITC positive control, n = 4
# In short: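 HEK293-F cells are recorded whole-cell one day after transient transfection. From a 0 mV holding potential, the protocol is 10 msec at −80 mV, a 200 msec ramp to +80 mV, then 10 msec at +80 mV, applied once per second. Nominally Ca2+-free solutions are used: bath NaCl/HEPES with 0.1 mM EGTA, pH 7.4; pipette CsF with 10 mM EGTA, pH 7.2. Compounds are delivered by fast solution exchange.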
# TRPA1 channel = assay: Inside-out single channel / macropatch recordings; format: cell-based, human; conditions: for y (single channel conductance) / Px/PNa (ion selectivity against Na+): 1 μM GNE551, 10 μM AITC; for Erev (reversal potential) / opening frequency / single channel open probability (Po): 1 μM GNE551 (n = 5); for Erev (reversal potential): 10 μM AITC (n = 4); for channel desensitization: nominally Ca2+-free solutions, AITC 10 μM, GNE551 1 μM; for opening frequency / single channel open probability (Po) / open state dwell time: inside-out; for opening frequency / single channel open probability (Po): +80 mV, 100 nM WaTx (n = 8); for open state dwell time: agonist-activated channels
# TRPA1 Glu864Trp mutant = assay: Ca2+ assay, point mutant; format: cell-based, human; conditions: high background Ca2+ signals
# In short: (§1)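 HEK293-F cells are transiently transfected with the TRPA1 construct one day before imaging. Cells are loaded with a calcium-sensitive dye for 1 h at 37 °C. Compound is added and fluorescence (Ca2+ RFU) is recorded on a kinetic fluorescence imager. EC50 comes from nonlinear regression constrained to EC50 > 0, Bottom = 0 and Hill slope between 1 and 3.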
# [2] = tested on: rat hind paw nocifensive behavior; assay: Nocifensive behavior after intraplantar agonist injection; format: in vivo; conditions: for cumulative nocifensive time: n = 7
# In short: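 Male Sprague-Dawley rats aged 8 weeks or older are used; KO versus WT littermates from heterozygote crosses include both sexes. Under light restraint, a unilateral intraplantar injection of 25 μL is given with a 30-gauge needle: reference electrophile 0.1% or test agonist 10 mM. Rats are video-recorded 15 min (reference) or 30 min (test agonist) during the light phase. Licking, flicking and guarding time is scored blind offline, and groups are compared by two-tailed t-test.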
# [3] = Glutathione reactivity assay; format: physicochemical; conditions: 10 μM compound, 1 mM glutathione, pH7.4, 37°C, 30 minutes
# In short: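 The test compound (10 μM) is incubated with or without 1 mM glutathione in 50 mM potassium phosphate, pH7.4, at 37°C for 30 minutes, and the reaction is stopped on ice. Samples run by UHPLC-MS on a C18 column at 40 °C and 0.4 mL/min, with a 0.1% formic acid water/acetonitrile gradient of 5–50% B over 15 minutes, then a 95% B wash.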
# human TRPC6 = assay: Ion channel selectivity test; format: cell-based; conditions: 20 μM
# TRPA1 from guinea pig = assay: Ca2+ assay, species TRPA1; format: cell-based
# In short: as §1
# NK1 receptor [4] = assay: CEREP panel binding inhibition; conditions: 10 μM
# human TRPM8 = assay: Ion channel selectivity test; format: cell-based; conditions: 20 μM
# human TRPV1 = assay: Ion channel selectivity test; format: cell-based; conditions: 20 μM
# TRPA1 from rat = assay: Ca2+ assay, species TRPA1; format: cell-based
# In short: as §1
# NK1 receptor [5] = assay: NK1 receptor agonist / antagonist assay; format: cell-based; conditions: up to 30 μM
# [6] = tested on: chimera containing S1-S6 domains of chicken TRPA1; assay: Ca2+ assay, human-chicken chimera; format: cell-based
# In short: as §1
# [7] = tested on: Cav1.2 (L-dihydropyridine site); assay: CEREP panel binding inhibition
# TRPA1 Phe909Ala = assay: Ca2+ assay, point mutant; format: cell-based, human
# In short: as §1
# [8] = tested on: TRPA1 Gln940 to Asn, Val or Ala; assay: Ca2+ assay, point mutants; format: cell-based, human
# In short: as §1
# TRPA1 from rhesus monkey = assay: Ca2+ assay, species TRPA1; format: cell-based
# In short: as §1
# [9] = tested on: TRPA1 Ser887 to Trp or Met; assay: Ca2+ assay, point mutants; format: cell-based, human
# In short: as §1
# [10] = tested on: TRPA1 Ser873Val/Thr874Leu; assay: Ca2+ assay, point mutant; format: cell-based, human
# In short: as §1
# chicken TRPA1 = assay: Ca2+ assay, species TRPA1; format: cell-based; conditions: concentration as high as 50 μM
# In short: as §1
# TRPA1 from dog = assay: Ca2+ assay, species TRPA1; format: cell-based
# In short: as §1
# TRPA1 Tyr840 to Phe = assay: Ca2+ assay, point mutant; format: cell-based, human; conditions: versus wild type
# In short: as §1
# [11] = tested on: human potassium channel hERG1; assay: Ion channel selectivity test; format: cell-based; conditions: 10 μM
# hTRPA1 [12] = target: T1, hTRPA1; assay: Ca2+ influx assay, HEK293-F cells expressing human TRPA1; format: cell-based
# [13] = tested on: Gln940Val mutant human channel; assay: Ca2+ assay, point mutant; format: cell-based
# In short: as §1
# Cav1.2 = Cav1.2 assay; format: cell-based; conditions: up to 30 μM
# [14] = tested on: TRPA1 Tyr840 to Trp, His, Leu, or Ala; assay: Ca2+ assay, point mutants; format: cell-based, human
# In short: as §1
# [15] = tested on: rat dorsal root ganglion neurons; assay: Ca2+ influx in dorsal root ganglion neurons; format: cell-based; conditions: WT versus TRPA1 KO rats
# hTRPA1 [16] = target: T1, hTRPA1
# cryo-EM structure = target: the molecule itself; assay: cryo-EM structure
molecule,measurement,setting,value
"CCC(=N\O)/C(C)=C/c1ccc(F)cc1 [A-967079, reference compound]",block of high basal activity,Glu864Trp channel; A-967079 1 μM,blocked
"C=CCN=C=S [AITC, allyl isothiocyanate, reference compound]",current of second application compared to the first,hTRPA1 [1]; −80 mV,19.4 ± 4.3%
same,activation of mutant channel,Gln940Val TRPA1,robust response
same,y (single channel conductance),TRPA1 channel; cation Ca2+,30.9 ± 6.2 pS
same,Erev (reversal potential),TRPA1 channel; cation Mg2+,−19.1 ± 1.5 mV
same,y (single channel conductance),TRPA1 channel; cation Mg2+,30.1 ± 6.8 pS
same,y (single channel conductance),TRPA1 channel; cation Na+,134.9 ± 11.6 pS
same,channel desensitization,TRPA1 channel,desensitized within seconds
same,response of mutant to agonist stimulation,TRPA1 Glu864Trp mutant,almost lost responses
same,nocifensive response,"[2]; after 10 min, AITC 0.1%, 25 μl",completely disappeared
same,cumulative nocifensive time,"[2]; first 5 min period, AITC 0.1%, 25 μl, WT rats",102 ± 19 s
same,nocifensive behavior,"[2]; intraplantar AITC 0.1%, 25 μl, WT and TRPA1 KO rats",elicited nocifensive behavior in wild type (WT) but not in knock out (KO) rats
same,cumulative nocifensive time,"[2]; second 5 min period, AITC 0.1%, 25 μl, WT rats",57.7 ± 11.1 s
same,glutathione adduct formation,[3],formed a glutathione adduct
"COc1ccc(OC)c(NC(=O)c2nnn(Cc3ccc(Br)cc3F)c2N)c1 [GNE551, 5-amino-1-(4-bromo-2-fluorobenzyl)-N-(2,5-dimethoxyphenyl)-1H-1,2,3-triazole-4-carboxamide]",activation or block of channel,human TRPC6,did not activate or block
same,channel activation,TRPA1 from guinea pig,activated
same,binding inhibition,NK1 receptor [4],> 75%
same,activation or block of channel,human TRPM8,did not activate or block
same,EC50,hTRPA1 [1],141 nM
same,current of second application compared to the first,hTRPA1 [1]; +80 mV,93.5 ± 0.5%
same,current of second application compared to the first,hTRPA1 [1]; −80 mV,89.0 ± 6.3%
same,activation of mutant channel,Gln940Val TRPA1,failed to activate
same,Erev (reversal potential),TRPA1 channel; cation Ca2+,−25.6 ± 1.1 mV
same,Px/PNa (ion selectivity against Na+),TRPA1 channel; cation Ca2+,15.7 ± 1.1
same,y (single channel conductance),TRPA1 channel; cation Ca2+,21.6 ± 2.8 pS
same,Erev (reversal potential),TRPA1 channel; cation Mg2+,−13.2± 2.7 mV
same,Px/PNa (ion selectivity against Na+),TRPA1 channel; cation Mg2+,7.2 ± 1.3
same,y (single channel conductance),TRPA1 channel; cation Na+,101.4 ± 6.8 pS
same,opening frequency,TRPA1 channel,4.6 ± 0.6 Hz
same,single channel open probability (Po),TRPA1 channel,0.41 ± 0.07 and 0.41
same,open state dwell time,TRPA1 channel,20.9 milliseconds
same,channel desensitization,TRPA1 channel,did not result in desensitization
same,activation or block of channel,human TRPV1,did not activate or block
same,channel activation,TRPA1 from rat,activated
same,response of mutant to agonist stimulation,TRPA1 Glu864Trp mutant,almost lost responses
same,agonistic or antagonistic effect on NK1 receptor,NK1 receptor [5],did not translate to significant agonistic or antagonistic effect
same,latency to nocifensive response,"[2]; GNE551 10 mM, 25 μl, WT rats",reduced
same,residual response in TRPA1 KO rats,"[2]; GNE551 10 mM, possibly vehicle effect",13%
same,nocifensive behaviors,[2]; first 5 min after injection of GNE551,"virtually no paw flicking, licking, or guarding"
same,nocifensive response,"[2]; intraplantar GNE551 1, 3, and 10 mM, 25 μl, WT rats",dose-dependent manner
same,time to plateau of nocifensive behaviors after injection,"[2]; intraplantar GNE551, 30-min observation",15 to 20 min
same,response of chimera,[6],lost response
same,inhibition at 10 µM,[7],> 75%
same,effect of mutation on GNE551 activation,TRPA1 Phe909Ala,not affected
same,effect of mutation on sensitivity to GNE551,[8],completely abolished
same,glutathione adduct formation,[3],did not form an adduct
same,channel activation,TRPA1 from rhesus monkey,activated
same,effect of mutation on activation,[9],loss of activation
same,open probability (Po),"Glu864Trp channel; GNE551 1 μM, n = 4, basal Po 0.56 ± 0.05",0.80 ± 0.08
same,effect of mutation on GNE551 activation,[10],not affected
same,channel activation,chicken TRPA1,no effect
same,channel activation,TRPA1 from dog,activated
same,reduction of potency by mutation,TRPA1 Tyr840 to Phe,six-fold
same,inhibition of channel,[11],did not inhibit
same,EC50,hTRPA1 [12],254 nM
same,efficacy compared to AITC,"hTRPA1 [12]; Ca2+ influx, human TRPA1",equally efficacious
same,effect of mutation on GNE551 activation,[13],nearly abolished
same,inhibition of Cav1.2,Cav1.2,did not translate to
same,effect of mutation on sensitivity to GNE551,[14],completely abolished
same,specificity of activation in DRG neurons,[15],solely activated TRPA1 channels
WaTx: cell-penetrating peptide toxin that activates TRPA1 (ASPQQAKYCYEQCNVNKVPFDQCYQMCSPLERS) [reference compound],opening frequency,TRPA1 channel,1.7 ± 0.5 Hz
same,single channel open probability (Po),TRPA1 channel,0.045 ± 0.012
same,open state dwell time,TRPA1 channel,2.2 milliseconds
cell-penetrating peptide toxin WaTx (from UniProt C0HLG4 36-68),"open state dwell time of WaTx-activated channels, inside-out patches",hTRPA1 [16],2.2 milliseconds
"human TRPA1 [Ser448-Thr1078], truncated and non-functional construct for structural studies (domain or fragment) GSGGSGGSGGSGGSPLHFAASYGRINTCQRLLQDISDTRLLNEGDLHGMTPLHLAAKNGHDKVVQLLLKKGALFLSDHNGWTALHHASMGGYTQTMKVILDTNLKCTDRLDEDGNTALHFAAREGHAKAVALLLSHNADIVLNKQQASFLHLALHNKRKEVVLTIIRSKRWDECLKIFSHNSPGNKCPITEMIEYLPECMKVLLDFCMLHSTEDKSCRDYYIEYNFKYLQCPLEFTKKTPTQDVIYEPLTALNAMVQNNRIELLNHPVCKEYLLMKWLAYGFRAHMMNLGSYCLGLIPMTILVVNIKPGMAFNSTGIINETSDHSEILDTTNSYLIKTCMILVFLSSIFGYCKEAGQIFQQKRNYFMDISNVLEWIIYTTGIIFVLPLFVEIPAHLQWQCGAIAVYFYWMNFLLYLQRFENCGIFIVMLEVILKTLLRSTVVFIFLLLAFGLSFYILLNLQDPFSSPLLSIIQTFSMMLGDINYRESFLEPYLRNELAHPVLSFAQLVSFTIFVPIVLMNLLIGLAVGDIADVQKHASLKRIAMQVELHTSLEKKLPLWFLRKVDQKSTIVYPNKPRSGGMLFHIFCFLFCTGEIRQEIPNADKSLEMEILKQKYRLKDLTFLLEKQHELIKLIIQKMEIISET",binding result,cryo-EM structure,binds
